Laboratory results from ChEMBL document CHEMBL4020752, “Synthesis and biological activity of new phthalimides as potential anti-inflammatory agents” (Bioorg Med Chem, 2017).
≈ marks a conversion by molar mass, not a printed value. Calls of active or inactive are those of the source. The rule behind the calls is not given here.

What was measured:
[1] = test system: RAW264.7; assay: Anti-inflammatory activity in mouse RAW264.7 cells assessed as inhibition of LPS-induced NO production by measuring remaining NO level at 20 ug/ml after 22 hrs by Griess assay relative to control; type: functional
In short: (§1)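 RAW 264.7 cells seeded at 2×10^5/well, grown 24 h at 37 °C in 5% CO2, washed twice with PBS, given fresh medium, then exposed to LPS 1 µg/mL with or without test compound for 22 h. Nitrite in the medium read by Griess reagent at 540 nm against a sodium nitrite standard curve. IC50 obtained by nonlinear regression of % inhibition vs concentration. Means ± SD of three independent experiments.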

[2] = test system: RAW264.7; assay: Anti-inflammatory activity in mouse RAW264.7 cells assessed as inhibition of LPS-induced NO production by measuring […] level at 20 ug/ml after 22 hrs by Griess assay (reference value: 25.31 uM); type: functional; in short: as §1
[3] = test system: RAW264.7; assay: Anti-inflammatory activity in mouse RAW264.7 cells assessed as inhibition of LPS-induced NO production by measuring remaining NO level at 50 uM after 22 hrs by Griess assay relative to control; type: functional; in short: as §1
[4] = test system: RAW264.7; assay: Anti-inflammatory activity in mouse RAW264.7 cells assessed as inhibition of LPS-induced NO production by measuring […] level at 50 uM after 22 hrs by Griess assay (reference value: 25.31 uM); type: functional; in short: as §1
[5] = test system: RAW264.7; assay: Anti-inflammatory activity in mouse RAW264.7 cells assessed as inhibition of LPS-induced NO production at 50 uM after 22 hrs by Griess assay relative to control; type: functional; details: RAW264.7, 22 h; in short: as §1
[6] = test system: RAW264.7; assay: Anti-inflammatory activity in mouse RAW264.7 cells assessed as inhibition of LPS-induced NO production after 22 hrs by Griess assay; type: functional, cell-based; in short: as §1
[7] = Cytotoxicity against mouse RAW264.7 cells assessed as survival up to 20 ug/ml after 22 hrs by MTT assay relative to control; type: cell-based; details: read-out: Survival
In short: (§2)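 RAW 264.7 cells were grown in DMEM with 10% heat-inactivated FBS at 37 °C and 5% CO₂, then plated at 2×10^5 per well for 24 h. After washing, cells received 1 µg/mL LPS with or without compound (up to 40 µg/mL) for 22 h. After the Griess read, MTT (final 500 µg/mL) was added for 3 h at 37 °C. Formazan was dissolved in DMSO and read at 570 nm, giving % survival versus control.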

[8] = Cytotoxicity against mouse RAW264.7 cells assessed as survival at 40 ug/ml after 22 hrs by MTT assay relative to control; type: cell-based; details: read-out: Survival; in short: as §2
[9] = test system: RAW264.7; assay: Downregulation of LPS-stimulated iNOS protein expression level in mouse RAW264.7 cells preincubated for 30 mins followed by LPS stimulation for 16 hrs by Western blot analysis; type: functional, cell-based
In short: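 Cells pretreated with a range of compound concentrations for 30 min, then stimulated with LPS 1 µg/mL for 16 h. iNOS protein analysed by western blot.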

[10] = test system: RAW264.7; assay: Downregulation of LPS-stimulated iNOS mRNA expression level in mouse RAW264.7 cells preincubated for 30 mins followed by LPS stimulation for 4 hrs by RT-PCR method; type: functional, cell-based
[11] = test system: RAW264.7; assay: Downregulation of LPS-stimulated TNF-alpha protein expression level in mouse RAW264.7 cells up to 20 ug/ml preincubated for 30 mins followed by LPS stimulation for 4 hrs by Western blot analysis; type: functional, cell-based
In short: (§3)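 RAW 264.7 cells pretreated with a range of compound concentrations for 30 min, then stimulated with LPS 1 µg/mL for 4 h. Total protein extracted and cytokine levels analysed by western blotting.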

[12] = test system: RAW264.7; assay: Downregulation of LPS-stimulated IL-1beta protein expression level in mouse RAW264.7 cells up to 20 ug/ml preincubated for 30 mins followed by LPS stimulation for 4 hrs by Western blot analysis; type: functional, cell-based; in short: as §3
[13] = test system: RAW264.7; assay: Downregulation of LPS-stimulated IL-1beta mRNA expression level in mouse RAW264.7 cells preincubated for 30 mins followed by LPS stimulation for 4 hrs by RT-PCR method; type: functional, cell-based
In short: (§4)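 Cells pretreated with compound for 30 min, then stimulated with LPS 1 µg/mL for 4 h. Total RNA extracted and cytokine mRNA measured by real-time PCR. Means ± SD of triplicate tests.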

[14] = organism: Mus musculus; assay: Inhibition of NF-kB transcriptional activity in LPS-stimulated mouse RAW264.7 cells up to 20 ug/ml preincubated for 2 hrs followed by LPS stimulation for 16 hrs by SEAP reporter gene assay
In short: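 RAW-SEAP cells cultured 24 h, pretreated with compound for 2 h, then given LPS 1 µg/mL for 16 h. Supernatants heated at 65 °C for 5 min and reacted with buffer (2 M diethanolamine, 1 mM MgCl2, 500 µM MUP) in the dark at 37 °C for 1 h. Fluorescence read at ex 360/em 449 nm, normalized to protein, expressed relative to vehicle control without LPS.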

[15] = organism: Mus musculus; assay: Inhibition of IkB kinase in LPS-stimulated mouse RAW264.7 cells assessed as reduction in IkB-alpha phosphorylation up to 20 ug/ml preincubated with cells followed by LPS stimulation for 30 mins by Western blot analysis
In short: (§5)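 Pretreatment with a range of compound concentrations for 30 min, then LPS 1 µg/mL for 30 min. IκBα, phospho-protein and related protein levels analysed by western blot.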

[16] = test system: RAW264.7; assay: Downregulation of IkB-alpha level in LPS-stimulated mouse RAW264.7 cells up to 20 ug/ml preincubated with cells followed by LPS stimulation for 30 mins by Western blot analysis; type: functional, cell-based; in short: as §5
[17] = test system: RAW264.7; assay: Downregulation of IKKbeta level in LPS-stimulated mouse RAW264.7 cells up to 20 ug/ml preincubated with cells followed by LPS stimulation for 16 hrs by Western blot analysis; type: functional, cell-based
In short: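 RAW 264.7 cells pretreated with a range of compound concentrations, then stimulated with LPS 1 µg/mL for 16 h. IKK protein analysed by western blotting.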

[18] = target: T1, Interferon regulatory factor 3 (Mus musculus) (UniProt P70671); assay: Inhibition of LPS-stimulated IRF-3 phosphorylation at Ser-396 residue in mouse RAW264.7 cells up to 20 ug/ml preincubated for 30 mins followed by LPS stimulation for 30 mins by Western blot analysis; type: cell-based; in short: as §5
T1 sequence (whole entry): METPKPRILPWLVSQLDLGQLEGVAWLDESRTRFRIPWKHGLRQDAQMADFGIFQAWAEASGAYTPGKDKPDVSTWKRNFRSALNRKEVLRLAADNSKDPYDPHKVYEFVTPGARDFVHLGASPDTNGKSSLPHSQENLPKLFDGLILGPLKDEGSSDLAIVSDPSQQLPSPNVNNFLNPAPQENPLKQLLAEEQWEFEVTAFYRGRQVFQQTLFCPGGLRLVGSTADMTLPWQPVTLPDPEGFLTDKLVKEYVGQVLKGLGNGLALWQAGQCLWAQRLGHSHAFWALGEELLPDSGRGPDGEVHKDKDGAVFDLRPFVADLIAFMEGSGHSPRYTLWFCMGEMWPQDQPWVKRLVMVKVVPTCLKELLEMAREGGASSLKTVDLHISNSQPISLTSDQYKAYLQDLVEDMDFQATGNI

[19] = test system: RAW264.7; assay: Downregulation of IFN-beta mRNA level in LPS-stimulated mouse RAW264.7 cells up to 20 ug/ml preincubated with cells followed by LPS stimulation for 4 hrs by RT-PCR method; type: functional, cell-based; in short: as §4
[20] = test system: RAW264.7; assay: Upregulation of HO-1 protein level in LPS-stimulated mouse RAW264.7 cells at 20 ug/ml preincubated for 30 mins followed by LPS stimulation for 16 hrs by Western blot method; type: functional, cell-based
In short: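 RAW 264.7 cells pretreated with compound for 30 min, then stimulated with LPS 1 µg/mL for 16 h. HO-1 protein measured by western blotting.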

| SMILES | Activity [1] | Activity [2] | also measured |
| --- | --- | --- | --- |
| CCN1C(=O)c2cc(OC)cc(OC)c2C1=O | 43.5% | 10.81 µM | – |
| CCCCN1C(=O)c2cc(O)cc(O)c2C1=O | 73.4% | 18.24 µM | – |
| CCCCCN1C(=O)c2cc(O)cc(O)c2C1=O | 45.5% | 11.3 µM | – |
| CCC(=O)OCCN1C(=O)c2cc(OC)cc(OC)c2C1=O | 101.9% | 25.31 µM | – |
| COc1cc(OC)c2c(c1)C(=O)N(Cc1ccccc1F)C2=O | 75.9% | 18.87 µM | – |
| Cc1cccc(CN2C(=O)c3cc(O)cc(O)c3C2=O)c1 | 41.7% | 10.36 µM | – |
| COc1cc(OC)c2c(c1)C(=O)N(Cc1cccc(C)c1)C2=O | 74.2% | 18.43 µM | – |
| CCCCCN1C(=O)c2cc(OC)cc(OC)c2C1=O | 74.8% | 18.6 µM | – |
| COc1cc(OC)c2c(c1)C(=O)N(C(C)C)C2=O | 97.9% | 24.34 µM | – |
| COc1cc(OC)c2c(c1)C(=O)N(CCO)C2=O | 99.8% | 24.8 µM | – |
| O=C1c2cc(O)cc(O)c2C(=O)N1Cc1cccc(F)c1 | 42.1% | 10.46 µM | – |
| CC(C)CN1C(=O)c2cc(O)cc(O)c2C1=O | 84.8% | 21.07 µM | – |
| CCCCCCCN1C(=O)c2cc(OC)cc(OC)c2C1=O | 84.5% | 20.99 µM | – |
| CC(C)N1C(=O)c2cc(O)cc(O)c2C1=O | 82.4% | 20.47 µM | – |
| COc1cc(OC)c2c(c1)C(=O)N(CC(C)C)C2=O | 86.3% | 21.45 µM | – |
| CCCCN1C(=O)c2cc(OC)cc(OC)c2C1=O | 79.3% | 19.7 µM | – |

| SMILES | Activity [1] | Activity [2] | also measured |
| --- | --- | --- | --- |
| COc1cc(OC)c2c(c1)C(=O)N(Cc1ccccc1Br)C2=O | 83.7% | 20.79 µM | – |
| CCCCCCN1C(=O)c2cc(O)cc(O)c2C1=O | 8% | 1.98 µM | – |
| O=C1c2cc(O)cc(O)c2C(=O)N1Cc1ccc(Br)cc1 | 32.4% | 8.04 µM | – |
| CC1CCN=C(N)S1.Cl (centres undefined) | – | – | Activity [3]: 2%; Activity [4]: 0.5 µM; inhibition at 50 µM [5]: 98% |
| CCCCCCN1C(=O)c2cc(OC)cc(OC)c2C1=O | 92.6% | 23.01 µM | – |
| CCCN1C(=O)c2cc(OC)cc(OC)c2C1=O | 93.5% | 23.24 µM | – |
| CCCN1C(=O)c2cc(O)cc(O)c2C1=O | 83.3% | 20.71 µM | – |
| COc1cc(OC)c2c(c1)C(=O)N(CCOC(=O)CCl)C2=O | 48.9% | 12.14 µM | – |
| O=C1c2cc(O)cc(O)c2C(=O)N1Cc1ccccc1Br | 38.8% | 9.65 µM | – |
| CCN1C(=O)c2cc(O)cc(O)c2C1=O | 85% | 21.12 µM | – |
| CCCCCCCN1C(=O)c2cc(O)cc(O)c2C1=O | 2.9% | 0.72 µM | inhibition [6]: Dose-dependent effect; IC50 ([6]; RAW264.7, 22 h): 8.7 µg/mL (≈ 31.4 µM); viability at 22 h [7]: > 95%; viability at 22 h, 40 ug/ml [8]: 17%; Activity [9]: Dose-dependent effect; Activity [10]: Dose-dependent effect; Activity [11]: Active; Activity [12]: Active; Activity [13]: Dose-dependent effect; inhibition [14]: Active; inhibition [15]: Active; Activity [16]: Active; Activity [17]: Active; inhibition [18]: Active; Activity [19]: Active; Activity [20]: Active |
| O=C1c2cc(O)cc(O)c2C(=O)N1Cc1ccccc1F | 47.3% | 11.76 µM | – |
| COc1cc(OC)c2c(c1)C(=O)N(Cc1ccc(Br)cc1)C2=O | 81.1% | 20.16 µM | – |
| COc1cc(OC)c2c(c1)C(=O)N(CCOC(C)=O)C2=O | 97.1% | 24.13 µM | – |
| COc1cc(OC)c2c(c1)C(=O)N(Cc1cccc(F)c1)C2=O | 75.1% | 18.65 µM | – |
